For experiment [1], the target named is NaV1.5 (Homo sapiens, UniProt Q14524). As to the kind of experiment: Cell membrane chromatography. It counts as binding. The note with it: capacity factor k′; reflects potential cardiac toxicity; k′ < 0 labeled as 0.
The test system of experiment [2] is rats. As to the kind of experiment: Cutaneous trunci pinprick model. Type of experiment: in vivo, rat. Conditions: 62.3 mmol/L. The gist of the method:
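Male SD rats under 1%–3% isoflurane had about 6 cm × 6 cm of back shaved, swabbed with alcohol and split into four areas. Test compound (62.3 mmol/L) was given by s.c. infiltration. Pinprick scored 1 for no response and 0 for response. Duration ran from onset to expiration, expressed as mean-score MPE. Effective block was ≥50% MPE; complete block was 100% MPE.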

Experiment [3] relates to rats. As to the kind of experiment: Sciatic nerve block model. It counts as in vivo, rat. The note with it: 62.3 mmol/L near sciatic nerve; for motor block duration: extensor postural thrust; for duration of effective sensory blockade: hotplate test. The gist of the method: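 Test compound (62.3 mmol/L) was injected near the sciatic nerve. Hind limbs were tested every 30 min until back to pre-test baseline. Sensory: paw withdrawal latency on a 55 °C hotplate, timed by stopwatch. Motor: extensor postural thrust in grams on a digital balance. Recovery was 50% of baseline.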

SMILES strings stand for the structures.

Chain of NaV1.5 (Q14524 whole entry): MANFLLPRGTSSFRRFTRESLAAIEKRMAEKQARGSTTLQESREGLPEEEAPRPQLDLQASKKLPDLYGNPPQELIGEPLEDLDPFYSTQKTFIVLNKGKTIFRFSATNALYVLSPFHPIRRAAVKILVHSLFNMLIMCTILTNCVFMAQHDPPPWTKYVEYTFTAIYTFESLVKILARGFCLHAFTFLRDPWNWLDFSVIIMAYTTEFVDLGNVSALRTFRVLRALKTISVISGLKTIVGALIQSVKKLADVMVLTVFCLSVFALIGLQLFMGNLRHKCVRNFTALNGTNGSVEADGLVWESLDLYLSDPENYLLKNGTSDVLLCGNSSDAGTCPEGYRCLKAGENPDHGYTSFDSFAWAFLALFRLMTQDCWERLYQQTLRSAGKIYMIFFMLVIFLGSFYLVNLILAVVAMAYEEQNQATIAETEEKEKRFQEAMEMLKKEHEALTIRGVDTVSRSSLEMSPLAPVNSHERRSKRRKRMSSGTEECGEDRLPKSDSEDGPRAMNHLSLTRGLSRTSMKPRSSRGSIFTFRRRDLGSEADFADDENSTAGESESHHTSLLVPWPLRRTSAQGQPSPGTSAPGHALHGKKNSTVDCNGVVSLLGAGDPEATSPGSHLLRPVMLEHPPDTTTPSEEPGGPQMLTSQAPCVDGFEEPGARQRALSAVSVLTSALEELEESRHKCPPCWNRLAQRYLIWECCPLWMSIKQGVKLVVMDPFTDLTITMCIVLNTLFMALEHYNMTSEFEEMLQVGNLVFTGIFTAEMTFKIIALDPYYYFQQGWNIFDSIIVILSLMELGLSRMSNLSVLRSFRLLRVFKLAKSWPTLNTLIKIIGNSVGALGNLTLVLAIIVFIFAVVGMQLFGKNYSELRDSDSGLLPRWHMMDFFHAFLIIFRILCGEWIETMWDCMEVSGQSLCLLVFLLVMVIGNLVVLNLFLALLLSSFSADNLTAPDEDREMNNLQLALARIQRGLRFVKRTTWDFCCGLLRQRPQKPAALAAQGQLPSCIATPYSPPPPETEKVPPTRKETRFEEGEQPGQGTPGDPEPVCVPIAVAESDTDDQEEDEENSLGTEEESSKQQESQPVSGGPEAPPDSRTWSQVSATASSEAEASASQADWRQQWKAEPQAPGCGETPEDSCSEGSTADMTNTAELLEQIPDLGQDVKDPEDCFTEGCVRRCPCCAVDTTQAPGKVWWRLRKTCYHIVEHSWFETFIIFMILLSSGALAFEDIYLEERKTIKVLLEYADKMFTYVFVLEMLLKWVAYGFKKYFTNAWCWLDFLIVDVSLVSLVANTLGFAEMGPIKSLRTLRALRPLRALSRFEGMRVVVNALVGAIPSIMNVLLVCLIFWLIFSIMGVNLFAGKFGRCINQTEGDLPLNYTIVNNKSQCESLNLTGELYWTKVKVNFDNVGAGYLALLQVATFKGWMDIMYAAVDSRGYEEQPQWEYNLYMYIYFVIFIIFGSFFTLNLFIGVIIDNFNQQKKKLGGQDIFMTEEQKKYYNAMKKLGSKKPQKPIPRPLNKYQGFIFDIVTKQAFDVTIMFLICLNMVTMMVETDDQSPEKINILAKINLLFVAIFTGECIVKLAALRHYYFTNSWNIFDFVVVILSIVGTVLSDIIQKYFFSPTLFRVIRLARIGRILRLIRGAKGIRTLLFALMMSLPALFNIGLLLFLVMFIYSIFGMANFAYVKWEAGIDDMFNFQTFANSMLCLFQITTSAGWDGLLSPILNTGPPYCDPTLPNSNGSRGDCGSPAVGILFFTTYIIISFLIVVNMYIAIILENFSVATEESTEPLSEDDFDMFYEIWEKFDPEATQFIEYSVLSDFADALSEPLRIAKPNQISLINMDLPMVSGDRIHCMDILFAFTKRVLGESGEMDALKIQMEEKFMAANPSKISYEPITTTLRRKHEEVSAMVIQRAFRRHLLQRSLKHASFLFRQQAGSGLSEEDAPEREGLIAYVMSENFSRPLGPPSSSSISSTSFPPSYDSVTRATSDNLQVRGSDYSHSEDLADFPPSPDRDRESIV

Consider `COC(=O)c1scc(C)c1NC(=O)C(C)N1CCNCC1` (stereo not shown) [AT-1, methyl 4-methyl-3-(2-(piperazin-1-yl)propanamido)thiophene-2-carboxylate], for which the “k′ NaV1.5” value in experiment [1] is 80.8. In addition, the subcutaneous infiltration duration in experiment [2] was determined as 240 min. Turning to `COC(=O)c1scc(C)c1NC(=O)C(C)N1CCN(C)C(C)C1` (stereo not shown) [AT-2, Methyl 3-(2-(3,4-dimethylpiperazin-1-yl)propanamido)-4-methylthiophene-2-carboxylate], in experiment [1], the “k′ NaV1.5” value is on record as 92.

In the case of `COC(=O)c1scc(C)c1NC(=O)C(C)N1CCCCC1` (stereo not shown) [AT-3, Methyl 4-methyl-3-(2-(piperidin-1-yl)propanamido)thiophene-2-carboxylate], the “k′ NaV1.5” value in experiment [1] stood at 1.1. Take `COC(=O)c1scc(C)c1NC(=O)C(C)N1CC(C)CC(C)C1` (stereo not shown) [AT-4, Methyl 3-(2-(3,5-dimethylpiperidin-1-yl)propanamido)-4-methylthiophene-2-carboxylate]: in experiment [1], the “k′ NaV1.5” value worked out at 71.2. For the compound `COC(=O)c1scc(C)c1NC(=O)C(C)N1CCOCC1` (stereo not shown) [AT-5, Methyl 4-methyl-3-(2-morpholinopropanamido)thiophene-2-carboxylate], in experiment [1], the “k′ NaV1.5” value worked out at 18.4. `COC(=O)c1scc(C)c1NC(=O)C(C)N1CCOCC1C` (stereo not shown) [AT-6, Methyl 4-methyl-3-(2-(3-methylmorpholino)propanamido)thiophene-2-carboxylate]: the “k′ NaV1.5” value in experiment [1] amounted to 28. `COC(=O)c1scc(C)c1NC(=O)C(C)N1C(C)COCC1C` (stereo not shown) [AT-7, Methyl 3-(2-(3,5-dimethylmorpholino)propanamido)-4-methylthiophene-2-carboxylate]: in experiment [1], the “k′ NaV1.5” value is 24.

For `COC(=O)c1scc(C)c1NC(=O)C(C)N1CC(C)OC(C)(C)C1` (stereo not shown) [AT-8, Methyl 4-methyl-3-(2-(2,2,6-trimethylmorpholino)propanamido)thiophene-2-carboxylate], the “k′ NaV1.5” value in experiment [1] is 36.8. With `COC(=O)c1scc(C)c1NC(=O)C(C)N1CCSCC1` (stereo not shown) [AT-9, Methyl 4-methyl-3-(2-thiomorpholinopropanamido)thiophene-2-carboxylate], in experiment [1], the “k′ NaV1.5” value was 48.6.

Regarding `COC(=O)c1scc(C)c1NC(=O)C(C)N1CCS(=O)(=O)CC1` (stereo not shown) [AT-10, Methyl 3-(2-(1,1-dioxidothiomorpholino)propanamido)-4-methylthiophene-2-carboxylate], the “k′ NaV1.5” value in experiment [1] came out at 0. For the compound `COC(=O)c1scc(C)c1NC(=O)C(C)N1CCN(C)CC1` (stereo not shown) [AT-11, Methyl 4-methyl-3-(2-(4-methylpiperazin-1-yl)propanamido)thiophene-2-carboxylate], in experiment [1], the “k′ NaV1.5” value was determined as 8. In addition, the subcutaneous infiltration duration in experiment [2] was 260 min. As to `CCN1CCN(C(C)C(=O)Nc2c(C)csc2C(=O)OC)CC1` (stereo not shown) [AT-12, Methyl 3-(2-(4-ethylpiperazin-1-yl)propanamido)-4-methylthiophene-2-carboxylate], in experiment [1], the “k′ NaV1.5” value came to 1.2. In the case of `COC(=O)c1scc(C)c1NC(=O)C(C)N1CCN(CC2CC2)CC1` (stereo not shown) [AT-14, Methyl 3-(2-(4-(cyclopropylmethyl)piperazin-1-yl)propanamido)-4-methylthiophene-2-carboxylate], the “k′ NaV1.5” value in experiment [1] is reported as 22.

`COC(=O)c1scc(C)c1NC(=O)C(C)N1CCN(C(C)(C)C)CC1` (stereo not shown) [AT-15, Methyl 3-(2-(4-(tert-butyl)piperazin-1-yl)propanamido)-4-methylthiophene-2-carboxylate]: the “k′ NaV1.5” value in experiment [1] was determined as 116.4. The compound further came in with a subcutaneous infiltration duration in experiment [2] of 205 min. Besides, in experiment [3], the motor block duration was found to be 210 min and the “duration of effective sensory blockade” value is given as 190 min.

In the case of `CCCN1CCN(C(C)C(=O)Nc2c(C)csc2C(=O)OC)CC1` (stereo not shown) [AT-16, Methyl 4-methyl-3-(2-(4-propylpiperazin-1-yl)propanamido)thiophene-2-carboxylate], in experiment [1], the “k′ NaV1.5” value is given as 42.4.

With `COC(=O)c1scc(C)c1NC(=O)C(C)N1CCN(c2ccccc2)CC1` (stereo not shown) [AT-18, Methyl 4-methyl-3-(2-(4-phenylpiperazin-1-yl)propanamido)thiophene-2-carboxylate], the “k′ NaV1.5” value in experiment [1] worked out at 57.8. Still for that read-out and setting: for `COC(=O)c1scc(C)c1NC(=O)C(C)N1CCN(CCO)CC1` (stereo not shown) [AT-19, Methyl 3-(2-(4-(2-hydroxyethyl)piperazin-1-yl)propanamido)-4-methylthiophene-2-carboxylate] the value was 92; for `COCCN1CCN(C(C)C(=O)Nc2c(C)csc2C(=O)OC)CC1` (stereo not shown) [AT-20, Methyl 3-(2-(4-(2-methoxyethyl)piperazin-1-yl)propanamido)-4-methylthiophene-2-carboxylate], 92.

Consider `COC(=O)c1scc(C)c1NC(=O)CN1CCN(C(C)C)CC1` [AT-21, Methyl 3-(2-(4-isopropylpiperazin-1-yl)acetamido)-4-methylthiophene-2-carboxylate], for which the “k′ NaV1.5” value in experiment [1] worked out at 5.8. Also, in experiment [2], the “subcutaneous infiltration effect compared with AT” value is “fewer effects than AT”. For the compound `CCC(C(=O)Nc1c(C)csc1C(=O)OC)N1CCN(C(C)C)CC1` (stereo not shown) [AT-22, Methyl 3-(2-(4-isopropylpiperazin-1-yl)butanamido)-4-methylthiophene-2-carboxylate], the “k′ NaV1.5” value in experiment [1] came to 21.4. The compound further yielded a subcutaneous infiltration duration in experiment [2] of 260 min. In experiment [3], the motor block duration was determined as 240 min and the “duration of effective sensory blockade” value is given as 220 min. Consider `COCCN(CCOC)C(C)C(=O)Nc1c(C)csc1C(=O)OC` (stereo not shown) [AT-23, Methyl 3-(2-(bis(2-methoxyethyl)amino)propanamido)-4-methylthiophene-2-carboxylate], for which the “k′ NaV1.5” value in experiment [1] was found to be 43.6. `CCN(CCO)C(C)C(=O)Nc1c(C)csc1C(=O)OC` (stereo not shown) [AT-24, Methyl 3-(2-(ethyl(2-hydroxyethyl)amino)propanamido)-4-methylthiophene-2-carboxylate]: in experiment [1], the “k′ NaV1.5” value is 27.6. Still for that read-out and setting: as for `COC(=O)c1scc(C)c1NC(=O)C(C)N(CCO)CCO` (stereo not shown) [AT-25, Methyl 3-(2-(bis(2-hydroxyethyl)amino)propanamido)-4-methylthiophene-2-carboxylate], the figure is 12.1; as for `COC(=O)c1scc(C)c1NC(=O)C(C)NCCN1CCOCC1` (stereo not shown) [AT-26, Methyl 4-methyl-3-(2-((2-morpholinoethyl)amino)propanamido)thiophene-2-carboxylate], 72.4. `CCCNC(C)C(=O)Nc1c(C)csc1C(=O)OCC` (stereo not shown) [AT-27, Ethyl 4-methyl-3-(2-(propylamino)propanamido)thiophene-2-carboxylate]: the “k′ NaV1.5” value in experiment [1] was 0.6.

Consider `CCCNC(C)C(=O)Nc1c(C)csc1C(=O)OCCC` (stereo not shown) [AT-28, Propyl 4-methyl-3-(2-(propylamino)propanamido)thiophene-2-carboxylate], for which the “k′ NaV1.5” value in experiment [1] is reported as 38. For `CCCCOC(=O)c1scc(C)c1NC(=O)C(C)NCCC` (stereo not shown) [AT-29, Butyl 4-methyl-3-(2-(propylamino)propanamido)thiophene-2-carboxylate], the “k′ NaV1.5” value in experiment [1] is recorded as 35. Regarding `CCCNC(C)C(=O)Nc1c(C)csc1C(=O)OCC(C)C` (stereo not shown) [AT-30, Isobutyl 4-methyl-3-(2-(propylamino)propanamido)thiophene-2-carboxylate], the “k′ NaV1.5” value in experiment [1] is recorded as 105.4.

Values taken from article PMC11252475 (Acta Pharmaceutica Sinica. B, 2024).
